ChEMBL document CHEMBL4689842, “EUbOPEN Chemogenomics Library wave 1” (2021)

Test system: HEK-293T
Test: Multiplex assay against HEK293T;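 as to Population Tubulin-Different-Phenotype (%): share of the cells with healthy nuclei that show this phenotype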
Type: toxicity, cell-based
Conditions: human
Procedure, shortened: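 Hoechst33342, BioTracker Green Microtubule Cytoskeleton Dye, MitoTracker Red and Annexin V Alexa Fluor 680 were added to live cells at seeding, and imaging on a CQ1 microscope at 37°C and 5% CO2 followed compound addition. Gating by CellPathfinder machine learning separated cells into Hoechst high-intensity objects or normal cells, then normal cells into healthy, pyknosed or fragmented nuclei, then pyknosed cells into mitotic or apoptotic. Per cents of healthy-nucleus cells are reported for the tubulin, mitochondrial-mass and membrane-permeability phenotypes.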

[1] = 12 h, 1 µM, compound concentration 1 uM, replicate 1
[2] = 12 h, 1 µM, compound concentration 1 uM, replicate 2
[3] = 12 h, 10 µM, compound concentration 10 uM, replicate 1
[4] = 12 h, 10 µM, compound concentration 10 uM, replicate 2
[5] = 24 h, 1 µM, compound concentration 1 uM, replicate 1
[6] = 24 h, 1 µM, compound concentration 1 uM, replicate 2
[7] = 24 h, 10 µM, compound concentration 10 uM, replicate 1
[8] = 24 h, 10 µM, compound concentration 10 uM, replicate 2

For `c1ccc2oc(-c3csc(C4CCN(Cc5nc6ncccc6[nH]5)CC4)n3)cc2c1`, the “Population Apoptotic (%)” value [1] was 23%, the “Population Fragmented Nuclei (%)” value [1] was 23% and the “Population Healthy Nuclei (%)” value [1] was 39%. For the same compound, the “Population Hoechst High Intensity Objects (%)” value [1] was 19%, the “Population Membrane Permeable-Phenotype (%)” value [1] was 5% and the “Population Mitochondria Different-Phenotype (%)” value [1] was 5%. For the same compound, the “Population Mitotic Cells (%)” value [1] was 76%, the “Population Normal (%)” value [1] was 80% and the “Population Pyknosed Nuclei (%)” value [1] was 37%. For the same compound, the “Population Tubulin-Different-Phenotype (%)” value [1] was 7%, the “Total Cell Count” value [1] was 599 and the “Population Apoptotic (%)” value [2] was 13%. The “Population Fragmented Nuclei (%)” value [2] was 4%, the “Population Healthy Nuclei (%)” value [2] was 83% and the “Population Hoechst High Intensity Objects (%)” value [2] was 4%. For the same compound, the “Population Membrane Permeable-Phenotype (%)” value [2] was 1%, the “Population Mitochondria Different-Phenotype (%)” value [2] was 21% and the “Population Mitotic Cells (%)” value [2] was 86%. For the same compound, the “Population Normal (%)” value [2] was 95%, the “Population Pyknosed Nuclei (%)” value [2] was 11% and the “Population Tubulin-Different-Phenotype (%)” value [2] was 13%. The “Total Cell Count” value [2] was 1174, the “Population Apoptotic (%)” value [3] was 17% and the “Population Fragmented Nuclei (%)” value [3] was 18%. For the same compound, the “Population Healthy Nuclei (%)” value [3] was 54%, the “Population Hoechst High Intensity Objects (%)” value [3] was 14% and the “Population Membrane Permeable-Phenotype (%)” value [3] was 5%. The “Population Mitochondria Different-Phenotype (%)” value [3] was 5%, the “Population Mitotic Cells (%)” value [3] was 82% and the “Population Normal (%)” value [3] was 85%. For the same compound, the “Population Pyknosed Nuclei (%)” value [3] was 26%, the “Population Tubulin-Different-Phenotype (%)” value [3] was 4% and the “Total Cell Count” value [3] was 511. For the same compound, the “Population Apoptotic (%)” value [4] was 12%, the “Population Fragmented Nuclei (%)” value [4] was 6% and the “Population Healthy Nuclei (%)” value [4] was 86%. The “Population Hoechst High Intensity Objects (%)” value [4] was 3%, the “Population Membrane Permeable-Phenotype (%)” value [4] was 2% and the “Population Mitochondria Different-Phenotype (%)” value [4] was 10%. For the same compound, the “Population Mitotic Cells (%)” value [4] was 87%, the “Population Normal (%)” value [4] was 96% and the “Population Pyknosed Nuclei (%)” value [4] was 7%. For the same compound, the “Total Cell Count” value [4] was 1122, the “Population Apoptotic (%)” value [5] was 20% and the “Population Fragmented Nuclei (%)” value [5] was 21%. The “Population Healthy Nuclei (%)” value [5] was 50%, the “Population Hoechst High Intensity Objects (%)” value [5] was 15% and the “Population Membrane Permeable-Phenotype (%)” value [5] was 8%. The “Population Mitochondria Different-Phenotype (%)” value [5] was 10%, the “Population Mitotic Cells (%)” value [5] was 79% and the “Population Normal (%)” value [5] was 84%. For the same compound, the “Population Pyknosed Nuclei (%)” value [5] was 28%, the “Population Tubulin-Different-Phenotype (%)” value [5] was 13% and the “Total Cell Count” value [5] was 538. For the same compound, the “Population Apoptotic (%)” value [6] was 15%, the “Population Fragmented Nuclei (%)” value [6] was 5% and the “Population Healthy Nuclei (%)” value [6] was 86%. The “Population Hoechst High Intensity Objects (%)” value [6] was 6%, the “Population Membrane Permeable-Phenotype (%)” value [6] was 4% and the “Population Mitochondria Different-Phenotype (%)” value [6] was 12%. For the same compound, the “Population Mitotic Cells (%)” value [6] was 84%, the “Population Normal (%)” value [6] was 93% and the “Population Pyknosed Nuclei (%)” value [6] was 7%. The “Population Tubulin-Different-Phenotype (%)” value [6] was 30%, the “Total Cell Count” value [6] was 1346 and the “Population Apoptotic (%)” value [7] was 16%. For the same compound, the “Population Fragmented Nuclei (%)” value [7] was 20%, the “Population Healthy Nuclei (%)” value [7] was 60% and the “Population Hoechst High Intensity Objects (%)” value [7] was 15%. For the same compound, the “Population Membrane Permeable-Phenotype (%)” value [7] was 7%, the “Population Mitochondria Different-Phenotype (%)” value [7] was 5% and the “Population Mitotic Cells (%)” value [7] was 83%. The “Population Normal (%)” value [7] was 84%, the “Population Pyknosed Nuclei (%)” value [7] was 19% and the “Population Tubulin-Different-Phenotype (%)” value [7] was 7%. For the same compound, the “Total Cell Count” value [7] was 500, the “Population Apoptotic (%)” value [8] was 5% and the “Population Fragmented Nuclei (%)” value [8] was 11%. The “Population Healthy Nuclei (%)” value [8] was 84%, the “Population Hoechst High Intensity Objects (%)” value [8] was 3% and the “Population Membrane Permeable-Phenotype (%)” value [8] was 6%. The “Population Mitochondria Different-Phenotype (%)” value [8] was 2%, the “Population Mitotic Cells (%)” value [8] was 95% and the “Population Normal (%)” value [8] was 96%. For the same compound, the “Population Pyknosed Nuclei (%)” value [8] was 3%, the “Population Tubulin-Different-Phenotype (%)” value [8] was 9% and the “Total Cell Count” value [8] was 1653.
In the case of `CN(C)CCOc1ccc(-c2nc(-c3ccncc3)c(-c3ccc4c(c3)CC/C4=N\O)[nH]2)cc1` [SB590885], the “Population Apoptotic (%)” value [1] is reported as 25%, the “Population Fragmented Nuclei (%)” value [1] is reported as 15% and the “Population Healthy Nuclei (%)” value [1] is reported as 65%. For the same compound, the “Population Hoechst High Intensity Objects (%)” value [1] was 22%, the “Population Membrane Permeable-Phenotype (%)” value [1] was 30% and the “Population Mitochondria Different-Phenotype (%)” value [1] was 8%. The “Population Mitotic Cells (%)” value [1] was 74%, the “Population Normal (%)” value [1] was 77% and the “Population Pyknosed Nuclei (%)” value [1] was 18%. For the same compound, the “Population Tubulin-Different-Phenotype (%)” value [1] was 44%, the “Total Cell Count” value [1] was 678 and the “Population Apoptotic (%)” value [2] was 17%. The “Population Fragmented Nuclei (%)” value [2] was 2%, the “Population Healthy Nuclei (%)” value [2] was 88% and the “Population Hoechst High Intensity Objects (%)” value [2] was 12%. For the same compound, the “Population Membrane Permeable-Phenotype (%)” value [2] was 12%, the “Population Mitochondria Different-Phenotype (%)” value [2] was 23% and the “Population Mitotic Cells (%)” value [2] was 82%. For the same compound, the “Population Normal (%)” value [2] was 87%, the “Population Pyknosed Nuclei (%)” value [2] was 8% and the “Population Tubulin-Different-Phenotype (%)” value [2] was 76%. For the same compound, the “Total Cell Count” value [2] was 1120, the “Population Apoptotic (%)” value [3] was 28% and the “Population Fragmented Nuclei (%)” value [3] was 12%. For the same compound, the “Population Healthy Nuclei (%)” value [3] was 69%, the “Population Hoechst High Intensity Objects (%)” value [3] was 9% and the “Population Membrane Permeable-Phenotype (%)” value [3] was 4%. For the same compound, the “Population Mitochondria Different-Phenotype (%)” value [3] was 8%, the “Population Mitotic Cells (%)” value [3] was 71% and the “Population Normal (%)” value [3] was 90%. For the same compound, the “Population Pyknosed Nuclei (%)” value [3] was 18%, the “Population Tubulin-Different-Phenotype (%)” value [3] was 5% and the “Total Cell Count” value [3] was 676. The “Population Apoptotic (%)” value [4] was 8%, the “Population Fragmented Nuclei (%)” value [4] was 7% and the “Population Healthy Nuclei (%)” value [4] was 87%. The “Population Hoechst High Intensity Objects (%)” value [4] was 1%, the “Population Membrane Permeable-Phenotype (%)” value [4] was 3% and the “Population Mitotic Cells (%)” value [4] was 91%. The “Population Normal (%)” value [4] was 98%, the “Population Pyknosed Nuclei (%)” value [4] was 4% and the “Population Tubulin-Different-Phenotype (%)” value [4] was 9%. The “Total Cell Count” value [4] was 1929, the “Population Apoptotic (%)” value [5] was 24% and the “Population Fragmented Nuclei (%)” value [5] was 15%. For the same compound, the “Population Healthy Nuclei (%)” value [5] was 69%, the “Population Hoechst High Intensity Objects (%)” value [5] was 24% and the “Population Membrane Permeable-Phenotype (%)” value [5] was 23%. For the same compound, the “Population Mitochondria Different-Phenotype (%)” value [5] was 14%, the “Population Mitotic Cells (%)” value [5] was 75% and the “Population Normal (%)” value [5] was 75%. For the same compound, the “Population Pyknosed Nuclei (%)” value [5] was 15%, the “Population Tubulin-Different-Phenotype (%)” value [5] was 48% and the “Total Cell Count” value [5] was 670. For the same compound, the “Population Apoptotic (%)” value [6] was 10%, the “Population Fragmented Nuclei (%)” value [6] was 6% and the “Population Healthy Nuclei (%)” value [6] was 86%. For the same compound, the “Population Hoechst High Intensity Objects (%)” value [6] was 18%, the “Population Membrane Permeable-Phenotype (%)” value [6] was 27% and the “Population Mitochondria Different-Phenotype (%)” value [6] was 7%. The “Population Mitotic Cells (%)” value [6] was 89%, the “Population Normal (%)” value [6] was 81% and the “Population Pyknosed Nuclei (%)” value [6] was 6%. For the same compound, the “Population Tubulin-Different-Phenotype (%)” value [6] was 65%, the “Total Cell Count” value [6] was 1437 and the “Population Apoptotic (%)” value [7] was 20%. The “Population Fragmented Nuclei (%)” value [7] was 9%, the “Population Healthy Nuclei (%)” value [7] was 85% and the “Population Hoechst High Intensity Objects (%)” value [7] was 5%. For the same compound, the “Population Membrane Permeable-Phenotype (%)” value [7] was 10%, the “Population Mitochondria Different-Phenotype (%)” value [7] was 5% and the “Population Mitotic Cells (%)” value [7] was 79%. For the same compound, the “Population Normal (%)” value [7] was 94%, the “Population Pyknosed Nuclei (%)” value [7] was 5% and the “Population Tubulin-Different-Phenotype (%)” value [7] was 8%. The “Total Cell Count” value [7] was 810, the “Population Apoptotic (%)” value [8] was 1% and the “Population Fragmented Nuclei (%)” value [8] was 24%. For the same compound, the “Population Healthy Nuclei (%)” value [8] was 73%, the “Population Hoechst High Intensity Objects (%)” value [8] was 3% and the “Population Membrane Permeable-Phenotype (%)” value [8] was 7%. The “Population Mitochondria Different-Phenotype (%)” value [8] was 1%, the “Population Mitotic Cells (%)” value [8] was 98% and the “Population Normal (%)” value [8] was 96%. For the same compound, the “Population Pyknosed Nuclei (%)” value [8] was 2%, the “Population Tubulin-Different-Phenotype (%)” value [8] was 10% and the “Total Cell Count” value [8] was 3237.
